Molecules are shown by their SMILES. Activity calls are given as the source filed them. No cut-off for these calls is given here.

1 compound from ChEMBL document CHEMBL4428033, “The Flavone Luteolin Inhibits Liver X Receptor Activation” (J Nat Prod, 2016) can be followed below.

The target of data set [1] is T1, Oxysterols receptor LXR-alpha/beta (Mus musculus) (UniProt Q9Z0Y9+Q60644). Nature of the data set: Inhibition of T0901317-induced LXR-alpha/beta transactivation in mouse RAW264.7 cells assessed as reduction in ABCA1 mRNA expression at 10 uM after 3 hrs by RT-PCR method. In kind it is cell-based. The procedure, abridged:
(§1)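 RAW 264.7 macrophages pretreated 1 h with T0901317 (0.01–10 μM, or 1 μM), or left in medium, then luteolin 10, 25 or 50 μM for 3 h. ABCA1 mRNA by SYBR-Green real-time RT-PCR, normalised to HPRT1. Pfaffl fold change versus medium control or the T0901317-treated sample. Three independent experiments in duplicate, mean ± SEM. One-way ANOVA with Dunnett's test.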

Data set [2] addresses T2, Oxysterols receptor LXR-alpha (Homo sapiens) (UniProt Q13133).
T2 sequence (whole entry): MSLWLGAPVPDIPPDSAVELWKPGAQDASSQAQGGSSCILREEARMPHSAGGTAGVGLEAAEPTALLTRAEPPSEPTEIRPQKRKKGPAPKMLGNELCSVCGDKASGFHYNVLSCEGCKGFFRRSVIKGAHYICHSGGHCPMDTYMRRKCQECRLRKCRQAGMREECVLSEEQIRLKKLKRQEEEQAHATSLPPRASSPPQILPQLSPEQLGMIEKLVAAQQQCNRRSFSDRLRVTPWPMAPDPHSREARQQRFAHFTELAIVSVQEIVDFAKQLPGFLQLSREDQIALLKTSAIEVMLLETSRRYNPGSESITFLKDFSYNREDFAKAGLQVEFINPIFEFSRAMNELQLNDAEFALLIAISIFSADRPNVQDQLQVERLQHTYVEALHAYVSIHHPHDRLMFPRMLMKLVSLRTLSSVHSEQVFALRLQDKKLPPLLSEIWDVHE
Nature of the data set: Inhibition of T0901317-induced human LXR-alpha transcriptional activity after 22 hrs by cell based luciferase reporter gene assay. In a few lines: (§2)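 Commercial LXRα or LXRβ luciferase reporter cells (nonhuman mammalian) kept in medium or given T0901317 0.01–10 μM, alone or with luteolin 10, 25 or 50 μM, for 22 h. Luminescence read per kit instructions, 500 ms read time. RLU plotted against log T0901317 concentration.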
For orientation: Reporter assays use an easily measured gene product as a stand-in for the process of interest.

The target in data set [3] is T3, Oxysterols receptor LXR-beta (Homo sapiens) (UniProt P55055).
T3 sequence (whole entry): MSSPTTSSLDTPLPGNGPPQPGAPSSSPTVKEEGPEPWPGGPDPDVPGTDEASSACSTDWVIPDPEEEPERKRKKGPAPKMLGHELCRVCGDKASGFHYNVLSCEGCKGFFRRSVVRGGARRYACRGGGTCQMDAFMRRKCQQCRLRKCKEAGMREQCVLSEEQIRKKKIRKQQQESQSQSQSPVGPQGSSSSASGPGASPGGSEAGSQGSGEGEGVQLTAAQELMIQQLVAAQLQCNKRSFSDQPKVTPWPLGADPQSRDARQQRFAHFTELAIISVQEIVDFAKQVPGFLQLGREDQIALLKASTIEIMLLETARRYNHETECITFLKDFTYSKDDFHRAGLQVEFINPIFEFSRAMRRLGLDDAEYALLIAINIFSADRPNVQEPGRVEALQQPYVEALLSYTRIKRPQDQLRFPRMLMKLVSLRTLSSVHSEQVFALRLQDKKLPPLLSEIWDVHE
Nature of the data set: Inhibition of T0901317-induced human LXR-beta transcriptional activity after 22 hrs by cell based luciferase reporter gene assay. The procedure, abridged: as §2

Data set [4] has as its target T2, Oxysterols receptor LXR-alpha (Homo sapiens). Nature of the data set: Inhibition of T0901317-induced human LXR-alpha transcriptional activity at 10 uM after 22 hrs by cell based luciferase reporter gene assay. In a few lines:
as §2

The target in data set [5] is T3, Oxysterols receptor LXR-beta (Homo sapiens). Nature of the data set: Inhibition of T0901317-induced human LXR-beta transcriptional activity at 10 uM after 22 hrs by cell based luciferase reporter gene assay. In a few lines: as §2
Data set [6] has as its target T2, Oxysterols receptor LXR-alpha (Homo sapiens). Nature of the data set: Transactivation of human LXR-alpha at 10 to 50 uM after 22 hrs by cell based luciferase reporter gene assay. The procedure, abridged:
as §2

Data set [7] concerns the target T3, Oxysterols receptor LXR-beta (Homo sapiens). Nature of the data set: Transactivation of human LXR-beta at 10 to 50 uM after 22 hrs by cell based luciferase reporter gene assay. In a few lines:
as §2

The target in data set [8] is T4, Liver X receptor (Homo sapiens) (UniProt Q13133+P55055). Nature of the data set: Inhibition of T0901317-induced LXR-alpha/beta transactivation in human HepG2 cells assessed as reduction in SREBP-1c mRNA expression at 50 uM after 12 hrs by RT-PCR method. In kind it is cell-based. In a few lines:
(§3)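 HepG2 cells in low-glucose DMEM with 10% FBS, 37 °C, 5% CO2. Pretreated 1 h with T0901317 (0.01–10 μM, or 0.05 or 1 μM), or left in medium, then given luteolin 10, 25 or 50 μM for 12 h. Trizol RNA, SYBR-Green real-time RT-PCR for SREBP-1c, normalised to HPRT1. Pfaffl fold change versus medium control. Two independent experiments in duplicate, mean ± SEM.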

Data set [9] has as its target T4, Liver X receptor (Homo sapiens). Nature of the data set: Inhibition of T0901317-induced LXR-alpha/beta transactivation in human HepG2 cells assessed as reduction in SREBP-1c mRNA expression at 10 to 25 uM after 12 hrs by RT-PCR method. It counts as cell-based. The procedure, abridged: as §3
In another data set the target is T5, Liver X receptor (Homo sapiens, UniProt Q13133+P55055).
T5 sequence (Q13133 whole entry): T2 sequence (whole entry)
T5 sequence (P55055 whole entry): T3 sequence (whole entry)
Nature of the data set: Transactivation of LXR-alpha/beta in human HepG2 cells assessed as upregulation of SREBP-1c mRNA expression at 10 to 50 uM after 12 hrs by RT-PCR method. It counts as cell-based. Conditions: hepg2, 12 h. The procedure, abridged:
as §3

Data set [10] deals with HepG2. Nature of the data set: Cytotoxicity against human HepG2 cells assessed as reduction in cell viability at 10 to 50 uM after 12 hrs by MTT assay. The settings on record: hepg2, 12 h. In kind it is cell-based. In a few lines: (§4)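 Cells treated as in the RT-PCR assays (T0901317 pretreatment 1 h, then luteolin 10, 25 or 50 μM; 12 h for HepG2, 3 h for RAW 264.7). MTT added at 37 °C for 60 min (HepG2) or 15 min (RAW 264.7). Formazan dissolved in acidic 2-propanol and read at 570 nm, reference 620 nm.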
On the technique in general: Tetrazolium assays rely on reduction of a dye to a coloured formazan, in cell work by metabolically active cells.

For data set [11], the system named is HepG2. Nature of the data set: Inhibition of T0901317-induced lipid accumulation in human HepG2 cells at 50 uM preincubated for 1 hr followed by T0901317 addition measured after 24 hrs by Oil Red-O dye based microscopic analysis. In kind it is functional, cell-based. The procedure, abridged: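 HepG2 cells preincubated 1 h with luteolin 25 or 50 μM, then T0901317 5 μM added for 24 h. Fixed in 4% paraformaldehyde for 20 min at room temperature. Stained with Oil Red-O (0.6% stock diluted 6:4 with water) for 45 min at room temperature, washed, then imaged by microscopy; absorbance recorded.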

In data set [12] the target is T1, Oxysterols receptor LXR-alpha/beta (Mus musculus). Nature of the data set: Inhibition of T0901317-induced LXR-alpha/beta transactivation in mouse RAW264.7 cells assessed as reduction in ABCA1 mRNA expression at 25 uM after 3 hrs by RT-PCR method relative to control. It counts as cell-based. In a few lines: as §1
For data set [13] the target is unchanged. Nature of the data set: Inhibition of T0901317-induced LXR-alpha/beta transactivation in mouse RAW264.7 cells assessed as reduction in ABCA1 mRNA expression at 50 uM after 3 hrs by RT-PCR method relative to control. It counts as cell-based. The procedure, abridged: as §1
The target is the same in data set [14]. Nature of the data set: Inhibition of T0901317-induced LXR-alpha/beta transactivation in mouse RAW264.7 cells assessed as reduction in ABCA1 mRNA expression after 3 hrs by RT-PCR method. It counts as cell-based. In a few lines:
as §1

Data set [15] deals with T6, Oxysterols receptor LXR-alpha/beta (Mus musculus, UniProt Q9Z0Y9+Q60644).
T6 sequence (Q9Z0Y9 whole entry): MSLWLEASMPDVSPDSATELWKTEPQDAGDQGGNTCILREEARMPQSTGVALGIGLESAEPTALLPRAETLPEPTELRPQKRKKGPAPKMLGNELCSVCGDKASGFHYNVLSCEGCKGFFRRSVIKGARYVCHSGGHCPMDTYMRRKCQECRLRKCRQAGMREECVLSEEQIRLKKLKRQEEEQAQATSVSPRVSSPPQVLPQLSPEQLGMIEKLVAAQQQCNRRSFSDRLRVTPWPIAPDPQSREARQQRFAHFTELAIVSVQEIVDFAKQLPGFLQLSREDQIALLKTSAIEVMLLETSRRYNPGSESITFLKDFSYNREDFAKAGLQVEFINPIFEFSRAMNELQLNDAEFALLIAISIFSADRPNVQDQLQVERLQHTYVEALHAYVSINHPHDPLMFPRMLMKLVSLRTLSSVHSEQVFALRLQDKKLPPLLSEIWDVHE
T6 sequence (Q60644 whole entry): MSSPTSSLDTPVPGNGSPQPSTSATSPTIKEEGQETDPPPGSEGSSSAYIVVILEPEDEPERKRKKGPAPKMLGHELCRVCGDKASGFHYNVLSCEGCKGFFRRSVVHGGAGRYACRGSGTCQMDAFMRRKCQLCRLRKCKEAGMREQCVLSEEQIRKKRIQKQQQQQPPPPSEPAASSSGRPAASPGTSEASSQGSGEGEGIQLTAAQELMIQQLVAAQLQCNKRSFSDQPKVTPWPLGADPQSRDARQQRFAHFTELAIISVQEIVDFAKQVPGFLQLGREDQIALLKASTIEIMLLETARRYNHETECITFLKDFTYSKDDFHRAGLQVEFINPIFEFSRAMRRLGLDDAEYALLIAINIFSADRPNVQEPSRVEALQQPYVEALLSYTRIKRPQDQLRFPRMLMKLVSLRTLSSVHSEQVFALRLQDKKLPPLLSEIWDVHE
Nature of the data set: Transactivation of LXR-alpha/beta in mouse RAW264.7 cells assessed as upregulation of ABCA1 mRNA expression at 10 to 50 uM after 3 hrs by RT-PCR method. In kind it is cell-based. The settings on record: raw264.7, 3 h. In a few lines:
as §1

The next data set deals with RAW264.7. Nature of the data set: Cytotoxicity against mouse RAW264.7 cells assessed as reduction in cell viability at 10 to 50 uM after 3 hrs by MTT assay. It counts as cell-based. The settings on record: raw264.7, 3 h. The procedure, abridged: as §4
Data set [16] has as its system Mus musculus. Nature of the data set: Antihyperlipidemic activity in ethanol-induced steatosis C57BL/6 mouse model assessed as inhibition of serum triacylglycerol level at 50 mg/kg, po administered daily through oral gavage for 2 weeks by colorimetric method relative to control. In kind it is functional. Conditions: C57BL/6, po, 336 h.
Data set [17] relates to Mus musculus. Nature of the data set: Antihyperlipidemic activity in ethanol-induced steatosis C57BL/6 mouse model assessed as inhibition of serum LDL cholesterol level at 50 mg/kg, po administered daily through oral gavage for 2 weeks by colorimetric method relative to control. Conditions: C57BL/6, po, 336 h. In kind it is functional.

As for `O=c1cc(-c2ccc(O)c(O)c2)oc2cc(O)cc(O)c12` [LUTEOLIN], the inhibition entry in data set [1], in data set [4], in data set [5] and in [9] was “inactive” each time. The inhibition entry in data set [2] was “Dose-dependent effect”; in data set [3], “Dose-dependent effect”; in data set [12], 41%; in data set [13] it was 64%; in data set [14] it was “Dose-dependent effect”. For the same compound, the result in data set [6] and in data set [7] was inactive. Besides, the inhibition result (in data set [8]; with HepG2 [11]) was “Active” throughout. For the same compound, the Activity result at Liver X receptor was “Not Active”; with HepG2 [10], “Non-Toxic”; in data set [15] it was “Not Active”; with RAW264.7, “Non-Toxic”. Also, the values for the inhibition in vivo at 50 mg/kg in the data set with Mus musculus [16] and in the data set on Mus musculus [17] were 22% and 52%, respectively.

The term inhibition denotes the relative decrease from the control value, in per cent. As a reminder, the inhibition in vivo is the change of the read-out against control, counted positive when it falls.
